Results published in ChEMBL document CHEMBL4041517 (Eur J Med Chem, 2017).

What was measured:
[1] = target: T1, Amine oxidase [flavin-containing] B (Homo sapiens, UniProt P27338); assay: Inhibition of recombinant human MAO-B using kynuramine as substrate by fluorescence spectrophotometry
T1 sequence (P27338 whole entry): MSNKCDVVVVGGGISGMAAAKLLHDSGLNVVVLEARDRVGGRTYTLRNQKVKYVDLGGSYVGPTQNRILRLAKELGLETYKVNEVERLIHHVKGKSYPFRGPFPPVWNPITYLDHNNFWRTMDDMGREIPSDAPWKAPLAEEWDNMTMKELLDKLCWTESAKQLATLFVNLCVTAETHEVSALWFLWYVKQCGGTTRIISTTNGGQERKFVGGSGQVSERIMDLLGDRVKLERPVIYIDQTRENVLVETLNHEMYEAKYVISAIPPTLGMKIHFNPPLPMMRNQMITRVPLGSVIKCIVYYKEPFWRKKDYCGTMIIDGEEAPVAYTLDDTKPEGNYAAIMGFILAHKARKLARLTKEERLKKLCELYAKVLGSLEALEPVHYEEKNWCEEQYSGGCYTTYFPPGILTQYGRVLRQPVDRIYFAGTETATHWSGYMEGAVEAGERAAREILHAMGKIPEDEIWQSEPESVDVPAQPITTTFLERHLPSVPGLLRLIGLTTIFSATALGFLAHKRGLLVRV

[2] = species on record: Homo sapiens; assay: Selectivity index, ratio of IC50 for recombinant human MAO-A to IC50 for recombinant human MAO-B
Outline: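 Ratio of IC50 for MAO-A to IC50 for MAO-B. Each IC50 is the mean of triplicate fluorometric kynuramine-oxidation determinations on the recombinant human enzymes.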

[3] = target: T2, Amine oxidase [flavin-containing] A (Homo sapiens, UniProt P21397); assay: Inhibition of recombinant human MAO-A using kynuramine as substrate by fluorescence spectrophotometry
T2 sequence (P21397 whole entry): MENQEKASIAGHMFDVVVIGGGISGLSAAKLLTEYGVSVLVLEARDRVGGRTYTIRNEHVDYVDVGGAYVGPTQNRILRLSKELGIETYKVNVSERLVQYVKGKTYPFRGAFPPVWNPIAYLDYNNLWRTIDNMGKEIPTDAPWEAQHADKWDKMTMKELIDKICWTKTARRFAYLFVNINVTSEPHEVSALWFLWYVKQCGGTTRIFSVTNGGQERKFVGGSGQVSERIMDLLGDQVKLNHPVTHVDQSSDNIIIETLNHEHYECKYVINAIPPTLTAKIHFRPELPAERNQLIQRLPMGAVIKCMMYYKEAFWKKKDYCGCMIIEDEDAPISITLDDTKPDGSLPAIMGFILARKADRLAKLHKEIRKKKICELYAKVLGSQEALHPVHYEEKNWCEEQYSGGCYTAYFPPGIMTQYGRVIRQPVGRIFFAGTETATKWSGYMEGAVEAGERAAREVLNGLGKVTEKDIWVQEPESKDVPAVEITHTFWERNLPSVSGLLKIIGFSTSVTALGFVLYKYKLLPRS

[4] = target: T1, Amine oxidase [flavin-containing] B; assay: Reversible inhibition of recombinant human MAO-B assessed as residual activity pre-incubated at 4 times IC50 for 15 mins followed by kynuramine addition measured after 20 mins by fluorescence spectrophotometric analysis relative to untreated control
Outline: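 Recombinant MAO-B is preincubated with inhibitor for 15 min at 37 °C without dialysis. It is then diluted two-fold by adding kynuramine (50 final) and incubated 20 min at 37 °C. 4-Hydroxyquinoline is measured fluorometrically. Residual rate is compared with control; triplicates, mean ± SD.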

[5] = target: T1, Amine oxidase [flavin-containing] B; assay: Reversible inhibition of recombinant human MAO-B assessed as residual activity pre-incubated at 4 times IC50 for 15 mins followed by dialysis for 24 hrs and subsequent kynuramine addition measured after 20 mins by fluorescence spectrophotometric analysis relative to untreated control
Outline: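 Recombinant MAO-B is preincubated with inhibitor for 15 min at 37 °C, then dialysed for 24 h at 4 °C. It is then diluted two-fold by adding kynuramine (50 final) and incubated 20 min at 37 °C. 4-Hydroxyquinoline is read fluorometrically. Residual activity is compared with an inhibitor-free dialysed control; triplicates, mean ± SD. (R)-Deprenyl is run the same way.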

In the case of O=[N+]([O-])/C=C/c1cccc(OCc2cccc(Br)c2)c1, the IC50 [1] is reported as 0.262 µM, the Ratio IC50 [2] is reported as 25 and the IC50 [3] is reported as 6.63 µM.
With O=[N+]([O-])/C=C/c1cccc(OCc2cccc(F)c2)c1 the IC50 [1] was 0.103 µM, the Ratio IC50 [2] was 41 and the IC50 [3] was 4.2 µM.
O=[N+]([O-])/C=C/c1cccc(OCc2ccc(C(F)(F)F)cc2)c1 showed an IC50 [1] of 0.106 µM, a Ratio IC50 [2] of 62 and an IC50 [3] of 6.6 µM.
O=[N+]([O-])/C=C/c1cccc(OCc2ccc(Br)cc2)c1 gave an IC50 [1] of over 100 µM and an IC50 [3] of over 100 µM.
With O=[N+]([O-])/C=C/c1cccc(OCc2ccccc2)c1 the IC50 [1] was 0.085 µM, the Ratio IC50 [2] was 43 and the IC50 [3] was 3.65 µM.
O=[N+]([O-])/C=C/c1cccc(OCc2cccc(Cl)c2)c1 showed an IC50 [1] of 0.105 µM, a Ratio IC50 [2] of 34 and an IC50 [3] of 3.52 µM.
In the case of O=[N+]([O-])/C=C/c1cccc(OCc2cccc(C(F)(F)F)c2)c1, the IC50 [1] is reported as 0.273 µM, the Ratio IC50 [2] is reported as 32 and the IC50 [3] is reported as 8.78 µM.
In the case of O=[N+]([O-])/C=C/c1cccc(OCc2ccc(F)cc2)c1, the IC50 [1] is reported as 0.039 µM, the Ratio IC50 [2] is reported as 166 and the Activity [4] is reported as 37%. It also gave an Activity [5] of 38% and an IC50 [3] of 6.46 µM.
Cc1cccc(COc2cccc(/C=C/[N+](=O)[O-])c2)c1 showed an IC50 [1] of 0.565 µM, a Ratio IC50 [2] of 21 and an IC50 [3] of 11.8 µM.
Cc1ccc(COc2cccc(/C=C/[N+](=O)[O-])c2)cc1 gave an IC50 [1] of 0.192 µM, a Ratio IC50 [2] of 49 and an IC50 [3] of 9.36 µM.
O=[N+]([O-])/C=C/c1cccc(OCc2ccc(Cl)cc2)c1 showed an IC50 [1] of 0.144 µM, a Ratio IC50 [2] of 53 and an IC50 [3] of 7.59 µM.
